From ChEMBL document CHEMBL1649115, “Enhanced susceptibility to antifungal oligopeptides in yeast strains overexpressing ABC multidrug efflux pumps” (Antimicrob Agents Chemother, 2008)
≈ marks a conversion by molar mass, not a printed value.

What was measured:
[1] = tested on: Candida albicans; test: Antifungal activity against wild type Candida albicans 10261 in RPMI-1640 buffered medium after 24 hrs by microdilution method; type: functional; conditions: Candida albicans, 10261, 24 h; read-out: MIC
Summary of the method: (§1)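 C. albicans cells were grown in 2% glucose, 1% yeast extract, 1% Bacto peptone medium before testing. […] CARE-2 fingerprinting confirmed that each pair is a single strain.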

[2] = tested on: Saccharomyces cerevisiae; test: Drug uptake in Saccharomyces cerevisiae AD12345678 at 200 uM pretreated for 10 mins measured after 60 mins by fluorescamine staining; type: ADME, organism-based; conditions: in vivo, 1 h
[3] = tested on: Saccharomyces cerevisiae; test: Antifungal activity against Saccharomyces cerevisiae AD12345678 in YNPG medium containing 1 mg/ml […] after 24 hrs by microdilution method; type: functional; conditions: AD12345678, 24 h
[4] = tested on: Saccharomyces cerevisiae; test: Drug uptake in Saccharomyces cerevisiae ADCDR1 expressing Candida albicans CDR1 efflux pump at 200 uM pretreated for 10 mins measured after 60 mins by fluorescamine staining; type: ADME, organism-based; conditions: in vivo, 1 h
[5] = tested on: Candida albicans; test: Antifungal activity against fluconazole sensitive Candida albicans isolate Gu4 in RPMI-1640 buffered medium after 24 hrs by microdilution method; type: functional; conditions: Candida albicans, isolate Gu4, 24 h; read-out: MIC; summary of the method: as §1
[6] = tested on: Candida albicans; test: Antifungal activity against fluconazole resistant Candida albicans isolate Gu5 overexpressing CDR1 and CDR2 in RPMI-1640 buffered medium after 24 hrs by microdilution method; type: functional; conditions: isolate Gu5, 24 h
Summary of the method: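 C. albicans cells were grown in 2% glucose, 1% yeast extract, 1% Bacto peptone medium before testing. CARE-2 fingerprinting confirmed that each pair is a single strain.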

[7] = tested on: Candida albicans; test: Antifungal activity against fluconazole sensitive Candida albicans isolate B3 in RPMI-1640 buffered medium after 24 hrs by microdilution method; type: functional; conditions: Candida albicans, isolate B3, 24 h; read-out: MIC; summary of the method: as §1
[8] = tested on: Candida albicans; test: Antifungal activity against fluconazole resistant Candida albicans isolate B4 overexpressing MDR1 in RPMI-1640 buffered medium after 24 hrs by microdilution method; type: functional; conditions: Candida albicans, isolate B4, 24 h; read-out: MIC; summary of the method: as §1
[9] = tested on: Saccharomyces cerevisiae; test: Antifungal activity against Saccharomyces cerevisiae ADCDR2 expressing Candida albicans CDR2 efflux pump in YNPG medium containing 1 mg/ml […] after 24 hrs by microdilution method; type: functional; conditions: ADCDR2, 24 h
[10] = tested on: Saccharomyces cerevisiae; test: Drug uptake in Saccharomyces cerevisiae ADMDR1 expressing Candida albicans MDR1 efflux pump at 200 uM pretreated for 10 mins measured after 60 mins by fluorescamine staining; type: ADME, organism-based; conditions: in vivo, 1 h
[11] = tested on: Saccharomyces cerevisiae; test: Antifungal activity against wild type Saccharomyces cerevisiae ATCC 9763 in YNPG medium containing 1 mg/ml […] after 24 hrs by microdilution method; type: functional; conditions: ATCC 9763, 24 h
[12] = tested on: Saccharomyces cerevisiae; test: Antifungal activity against Saccharomyces cerevisiae ADCDR1 expressing Candida albicans CDR1 efflux pump in YNPG medium containing 1 mg/ml […] after 24 hrs by microdilution method; type: functional; conditions: ADCDR1, 24 h
[13] = tested on: Saccharomyces cerevisiae; test: Drug uptake in Saccharomyces cerevisiae ADCDR2 expressing Candida albicans CDR2 efflux pump at 200 uM pretreated for 10 mins measured after 60 mins by fluorescamine staining; type: ADME, organism-based; conditions: in vivo, 1 h
[14] = tested on: Saccharomyces cerevisiae; test: Antifungal activity against Saccharomyces cerevisiae ADMDR1 expressing Candida albicans MDR1 efflux pump in YNPG medium containing 1 mg/ml […] after 24 hrs by microdilution method; type: functional; conditions: ADMDR1, 24 h
[15] = tested on: Saccharomyces cerevisiae; test: Antifungal activity against Saccharomyces cerevisiae ADCDR2 expressing Candida albicans CDR2 efflux pump in YNBG medium containing 1 mg/ml […] after 24 hrs by microdilution method; type: functional; conditions: ADCDR2, 24 h
[16] = tested on: Saccharomyces cerevisiae; test: Drug extrusion in Saccharomyces cerevisiae ADCDR2 expressing Candida albicans CDR2 efflux pump reenergized with glucose at pH 6.0 assessed as fluorescamine-compound conjugate level after 30 mins; type: ADME, organism-based; conditions: in vivo, pH 6, 0.5 h
Summary of the method: (§2)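 Cells de-energized with 2-deoxy-D-glucose were loaded (200 µM, 60 min, pH 4.0), washed, and resuspended at OD660 1.0 in 50 mM phosphate pH 6.0 at 30°C. After 5-min preincubation, 10 mM glucose was added. Supernatants were sampled every 5 min and assayed with fluorescamine. Unloaded, identically treated cells gave the background control.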

[17] = tested on: Saccharomyces cerevisiae; test: Drug extrusion in Saccharomyces cerevisiae ADCDR1 expressing Candida albicans CDR1 efflux pump reenergized with glucose at pH 6.0 assessed as fluorescamine-compound conjugate level after 30 mins; type: ADME, organism-based; conditions: in vivo, pH 6, 0.5 h; summary of the method: as §2
[18] = tested on: Saccharomyces cerevisiae; test: Antifungal activity against Saccharomyces cerevisiae ADMDR1 expressing Candida albicans MDR1 efflux pump in YNBG medium containing 1 mg/ml […] after 24 hrs by microdilution method; type: functional; conditions: ADMDR1, 24 h
[19] = tested on: Saccharomyces cerevisiae; test: Antifungal activity against wild type Saccharomyces cerevisiae ATCC 9763 in YNBG medium containing 1 mg/ml […] after 24 hrs by microdilution method; type: functional; conditions: ATCC 9763, 24 h
[20] = tested on: Saccharomyces cerevisiae; test: Antifungal activity against Saccharomyces cerevisiae AD12345678 in YNBG medium containing 1 mg/ml […] after 24 hrs by microdilution method; type: functional; conditions: AD12345678, 24 h
[21] = tested on: Saccharomyces cerevisiae; test: Antifungal activity against Saccharomyces cerevisiae ADCDR1 expressing Candida albicans CDR1 efflux pump in YNBG medium containing 1 mg/ml […] after 24 hrs by microdilution method; type: functional; conditions: ADCDR1, 24 h
[22] = tested on: Saccharomyces cerevisiae; test: Drug uptake in Saccharomyces cerevisiae ADMDR1 at 50 uM pretreated for 10 mins measured after 60 mins by fluorescamine staining in presence of fluconazole; conditions: in vivo, 1 h
[23] = tested on: Saccharomyces cerevisiae; test: Drug uptake in Saccharomyces cerevisiae ADCDR1 at 200 uM pretreated for 10 mins measured after 60 mins by fluorescamine staining in presence of fluconazole; type: ADME, organism-based; conditions: in vivo, 1 h
[24] = tested on: Candida albicans; test: Prodrug stability in fluconazole sensitive Candida albicans isolate Gu4 assessed as compound cleavage rate measured per mg of protein; type: ADME, organism-based; conditions: in vivo
Summary of the method: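 Oligopeptides were incubated with cell extracts of the yeast cells, and their hydrolytic enzymes cleaved them. The amino acids released were quantified by the Cd-ninhydrin method.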

[25] = tested on: Candida albicans; test: Prodrug stability in fluconazole sensitive Candida albicans isolate B3 assessed as compound cleavage rate measured per mg of protein; type: ADME, organism-based; conditions: in vivo
[26] = tested on: Saccharomyces cerevisiae; test: Prodrug stability in Saccharomyces cerevisiae ADCDR1 expressing Candida albicans CDR1 efflux pump assessed as compound cleavage rate measured per mg of protein; type: ADME, organism-based; conditions: in vivo
[27] = tested on: Saccharomyces cerevisiae; test: Prodrug stability in wild type Saccharomyces cerevisiae ATCC 9763 assessed as compound cleavage rate measured per mg of protein; type: ADME, organism-based; conditions: in vivo
[28] = tested on: Saccharomyces cerevisiae; test: Drug uptake in Saccharomyces cerevisiae AD12345678 at 200 uM pretreated for 10 mins measured after 60 mins by fluorescamine staining in presence of fluconazole; type: ADME, organism-based; conditions: in vivo, 1 h
[29] = tested on: Saccharomyces cerevisiae; test: Prodrug stability in Saccharomyces cerevisiae AD12345678 assessed as compound cleavage rate measured per mg of protein; type: ADME, organism-based; conditions: in vivo
[30] = tested on: Saccharomyces cerevisiae; test: Drug uptake in Saccharomyces cerevisiae ADCDR2 at 200 uM pretreated for 10 mins measured after 60 mins by fluorescamine staining in presence of fluconazole; type: ADME, organism-based; conditions: in vivo, 1 h
[31] = tested on: Candida albicans; test: Prodrug stability in wild type Candida albicans 10261 assessed as compound cleavage rate measured per mg of protein; type: ADME, organism-based; conditions: in vivo
[32] = tested on: Saccharomyces cerevisiae; test: Prodrug stability in Saccharomyces cerevisiae ADMDR1 expressing Candida albicans MDR1 efflux pump assessed as compound cleavage rate measured per mg of protein; type: ADME, organism-based; conditions: in vivo
[33] = tested on: Saccharomyces cerevisiae; test: Prodrug stability in Saccharomyces cerevisiae ADCDR2 expressing Candida albicans CDR2 efflux pump assessed as compound cleavage rate measured per mg of protein; type: ADME, organism-based; conditions: in vivo

| SMILES | MIC [1] | Drug uptake [2] | MIC [3] | Drug uptake [4] | MIC [5] | MIC [6] | MIC [7] | MIC [8] | MIC [9] | Drug uptake [10] | MIC [11] | MIC [12] | Drug uptake [13] | MIC [14] | other results |
| --- | --- | --- | --- | --- | --- | --- | --- | --- | --- | --- | --- | --- | --- | --- | --- |
| [N-]=[N+]=CC(=O)OC[C@H](N)C(=O)O [AZASERINE] | 16 µg/mL (≈ 92.4 µM) | 1.75 nmol/min/mg | 2 µg/mL (≈ 11.6 µM) | 2.15 nmol/min/mg | 16 µg/mL (≈ 92.4 µM) | 16 µg/mL (≈ 92.4 µM) | 32 µg/mL (≈ 185 µM) | 32 µg/mL (≈ 185 µM) | 1 µg/mL (≈ 5.78 µM) | 1.7 nmol/min/mg | 2 µg/mL (≈ 11.6 µM) | 1 µg/mL (≈ 5.78 µM) | 1.92 nmol/min/mg | 2 µg/mL (≈ 11.6 µM) |  |
| N[C@H]1CCC[C@H]1C(=O)O | 1 µg/mL (≈ 7.74 µM) | 1.63 nmol/min/mg | 128 µg/mL (≈ 991 µM) | 2.11 nmol/min/mg | 1 µg/mL (≈ 7.74 µM) | 4 µg/mL (≈ 31 µM) | 2 µg/mL (≈ 15.5 µM) | 8 µg/mL (≈ 61.9 µM) | 256 µg/mL (≈ 1980 µM) | 1.67 nmol/min/mg | 64 µg/mL (≈ 496 µM) | 256 µg/mL (≈ 1980 µM) | 1.85 nmol/min/mg | 256 µg/mL (≈ 1980 µM) | MIC [15]: 16 µg/mL (≈ 124 µM); Activity [16]: 5 µM; Activity [17]: 5 µM; MIC [18]: 16 µg/mL (≈ 124 µM); MIC [19]: 4 µg/mL (≈ 31 µM); MIC [20]: 8 µg/mL (≈ 61.9 µM); MIC [21]: 16 µg/mL (≈ 124 µM) |
| NC(CC(=O)NO)C(=O)O (stereo not given) | 256 µg/mL (≈ 1730 µM) | 1.54 nmol/min/mg | 256 µg/mL (≈ 1730 µM) | 2.25 nmol/min/mg | 256 µg/mL (≈ 1730 µM) | 128 µg/mL (≈ 864 µM) | 256 µg/mL (≈ 1730 µM) | 256 µg/mL (≈ 1730 µM) | 64 µg/mL (≈ 432 µM) | 1.25 nmol/min/mg | 256 µg/mL (≈ 1730 µM) | 64 µg/mL (≈ 432 µM) | 1.69 nmol/min/mg | 128 µg/mL (≈ 864 µM) |  |
| CC(C)C[C@H](NC(=O)[C@@H](N)COCCN)C(=O)NCC(=O)O |  | 0.69 nmol/min/mg |  | 1.42 nmol/min/mg |  |  |  |  |  | 0.87 nmol/min/mg |  |  | 1.31 nmol/min/mg |  | Drug uptake [22]: 0.85 nmol/min/mg; Drug uptake [23]: 1.32 nmol/min/mg; Stability [24]: 20 nmol/min; Stability [25]: 20 nmol/min; Stability [26]: 14 nmol/min; Stability [27]: 14 nmol/min; Drug uptake [28]: 0.7 nmol/min/mg; Stability [29]: 14 nmol/min; Drug uptake [30]: 1.26 nmol/min/mg; Stability [31]: 20 nmol/min; Stability [32]: 14 nmol/min; Stability [33]: 14 nmol/min |
